Data on 18 compounds can be found in ChEMBL document CHEMBL2417520, “Synthesis and biological evaluation of amino analogs of Ludartin: potent and selective cytotoxic agents” (Bioorg Med Chem Lett, 2013).

In experiment [1] the test system is THP-1. Briefly: Cytotoxicity against human THP1 cells assessed as cell growth inhibition at 50 uM after 48 hrs by sulphorhodamine B assay. The conditions noted are these: THP-1, 48 h, read-out: GI. The experiment is classed as functional. In short, it runs like this: (§1)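 Single-concentration screen of analogs at 50 µM for 48 h on overnight-adhered cells maintained in RPMI-1640/10% FBS at 37 °C, 5% CO2. Cells were fixed with ice-cold TCA (60 min) and stained 30 min with 0.4% SRB in 1% acetic acid. Bound dye was dissolved in 10 mM Tris and OD read at 570 nm, expressed as % growth inhibition.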
(In general: Sulforhodamine B stains cellular protein and so reports cell mass.)

For experiment [2], the system named is PC-3. The experiment in a line: Cytotoxicity against human PC3 cells assessed as cell growth inhibition at 50 uM after 48 hrs by sulphorhodamine B assay. The settings on record: PC-3, 48 h, read-out: GI. The experiment is classed as functional. In short, it runs like this: as §1
In experiment [3] the test system is A549. The experiment in a line: Cytotoxicity against human A549 cells assessed as cell growth inhibition at 50 uM after 48 hrs by sulphorhodamine B assay. The format is functional. The settings on record: A549, 48 h, read-out: GI. In outline: as §1
The subject of experiment [4] is HCT-116. The experiment in a line: Cytotoxicity against human HCT116 cells assessed as cell growth inhibition at 50 uM after 48 hrs by sulphorhodamine B assay. The settings on record: HCT-116, 48 h, read-out: GI. The experiment is classed as functional. In short, it runs like this: as §1
Experiment [5] has as its system PC-3. Briefly: Cytotoxicity against human PC3 cells assessed as cell growth inhibition after 48 hrs by sulphorhodamine B assay. The format is functional, cell-based. The settings on record: PC-3, 48 h. In outline: (§2)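 Cells grown in RPMI-1640 with 10% FBS and penicillin/streptomycin at 37 °C under 5% CO2, then allowed to adhere overnight. Only analogs giving >50% inhibition at 50 µM were retested at 10–100 µM for 48 h. Cells were fixed with cold TCA and stained with 0.4% SRB in 1% acetic acid. Dye was solubilised in 10 mM Tris and read at 570 nm to give IC50.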

The subject of experiment [6] is A549. The experiment in a line: Cytotoxicity against human A549 cells assessed as cell growth inhibition after 48 hrs by sulphorhodamine B assay. The settings on record: A549, 48 h. The experiment is classed as functional, cell-based. In outline: as §2
Experiment [7] has as its system HCT-116. The experiment in a line: Cytotoxicity against human HCT116 cells assessed as cell growth inhibition after 48 hrs by sulphorhodamine B assay. The experiment is classed as functional, cell-based. The settings on record: HCT-116, 48 h. In short, it runs like this: as §2
The subject of experiment [8] is THP-1. The experiment in a line: Cytotoxicity against human THP1 cells assessed as cell growth inhibition after 48 hrs by sulphorhodamine B assay. The format is functional, cell-based. The conditions noted are these: THP-1, 48 h. In short, it runs like this:
as §2

The subject of experiment [9] is PC-3. Briefly: Ratio of ludartin IC50 to compound IC50 for human PC3 cells. The experiment is classed as functional.
Experiment [10] relates to A549. Briefly: Ratio of ludartin IC50 to compound IC50 for human A549 cells. The experiment is classed as functional.

For the compound `CC1=C2C[C@H]3O[C@@]3(C)[C@@H]2[C@H]2OC(=O)[C@@H](Cn3nc4ccccc4n3)[C@@H]2CC1`, the inhibition of growth at 50 µM was found to be 15% in the experiment on THP-1 [1], 40% in the experiment on PC-3 [2], 25% in the experiment on A549 [3] and 13% in the experiment on HCT-116 [4].
As to `C#CCNC[C@@H]1C(=O)O[C@H]2[C@H]1CCC(C)=C1C[C@H]3O[C@@]3(C)[C@@H]12`, the inhibition of growth at 50 µM is 40% in the experiment on THP-1 [1], 33% with PC-3 [2], 36% in the experiment with A549 [3] and 4% with HCT-116 [4].
A word on the IC50: it is the concentration needed to halve the response being measured. With `C=C1C(=O)O[C@H]2[C@H]1CCC(C)=C1C[C@H]3O[C@@]3(C)[C@@H]12` [LUDARTIN], the 50% inhibitory concentration (IC50) in the experiment on PC-3 [5] was 7.5 µM; in the experiment with A549 [6] it was 7.4 µM; with HCT-116 [7], 6.9 µM; in the experiment on THP-1 [8] it was 3.1 µM. The inhibition of growth at 50 µM was found to be 98% in the experiment on THP-1 [1], 97% in the experiment on PC-3 [2], 97% with A549 [3] and 97% in the experiment on HCT-116 [4].
Turning to `CC1=C2C[C@H]3O[C@@]3(C)[C@@H]2[C@H]2OC(=O)[C@@H](Cn3cncn3)[C@@H]2CC1`, the IC50 is 35 µM in the experiment on PC-3 [5], 32 µM with A549 [6], 20 µM in the experiment with HCT-116 [7] and 15 µM with THP-1 [8]. Further, the inhibition of growth at 50 µM in the experiment on THP-1 [1] came to 83%; in the experiment on PC-3 [2], 66%; in the experiment on A549 [3], 69%; in the experiment on HCT-116 [4], 70%.
As for `CC1=C2C[C@H]3O[C@@]3(C)[C@@H]2[C@H]2OC(=O)[C@@H](CNCc3ccc(F)cc3)[C@@H]2CC1`, the inhibition of growth at 50 µM in the experiment on THP-1 [1] worked out at 26%; with PC-3 [2], 64%; in the experiment with A549 [3] it was 16%; in the experiment with HCT-116 [4], 0%.
Consider `CC1=C2C[C@H]3O[C@@]3(C)[C@@H]2[C@H]2OC(=O)[C@@H](CN3CCCCC3)[C@@H]2CC1`, for which the IC50 with PC-3 [5] came out at 23 µM; in the experiment with A549 [6], 17 µM; in the experiment on HCT-116 [7], 4 µM; in the experiment with THP-1 [8], 3.9 µM. The inhibition of growth at 50 µM in the experiment on THP-1 [1] was 93%; in the experiment with PC-3 [2] it was 85%; with A549 [3], 87%; with HCT-116 [4] it was 90%.
Consider `CC1=C2C[C@H]3O[C@@]3(C)[C@@H]2[C@H]2OC(=O)[C@@H](Cn3ncc4ccc([N+](=O)[O-])cc43)[C@@H]2CC1`, for which the IC50 with PC-3 [5] came out at 2.2 µM; in the experiment on A549 [6], 35 µM; with HCT-116 [7], 17 µM; with THP-1 [8], 29 µM. In addition, the inhibition of growth at 50 µM in the experiment on THP-1 [1] turned out to be 63%; in the experiment on PC-3 [2], 99%; in the experiment with A549 [3], 84%; with HCT-116 [4], 86%. For the same compound, the “Ratio IC50” value with PC-3 [9] amounted to 3.
`C=CCNC[C@@H]1C(=O)O[C@H]2[C@H]1CCC(C)=C1C[C@H]3O[C@@]3(C)[C@@H]12`: the inhibition of growth at 50 µM stood at 39% in the experiment on THP-1 [1], 16% with PC-3 [2], 0% in the experiment with A549 [3] and 28% in the experiment on HCT-116 [4].
For `CC1=C2C[C@H]3O[C@@]3(C)[C@@H]2[C@H]2OC(=O)[C@@H](Cn3cnc([N+](=O)[O-])c3)[C@@H]2CC1` the same measures were 32%, 15%, 0% and 30%.
In the case of `CC1=C2C[C@H]3O[C@@]3(C)[C@@H]2[C@H]2OC(=O)[C@@H](Cn3ccnc3)[C@@H]2CC1`, the inhibition of growth at 50 µM in the experiment on THP-1 [1] was determined as 36%; with PC-3 [2] it was 53%; in the experiment on A549 [3], 0%; in the experiment with HCT-116 [4], 42%.
For `CNC[C@@H]1C(=O)O[C@H]2[C@H]1CCC(C)=C1C[C@H]3O[C@@]3(C)[C@@H]12` the same measures were 25%, 12%, 10% and 16%.
Consider `CC1=C2C[C@H]3O[C@@]3(C)[C@@H]2[C@H]2OC(=O)[C@@H](CN3CCCC3)[C@@H]2CC1`, for which the inhibition of growth at 50 µM was 67% in the experiment on THP-1 [1], 11% in the experiment with PC-3 [2], 0% in the experiment with A549 [3] and 15% in the experiment on HCT-116 [4]. Also, the IC50 in the experiment on THP-1 [8] is 26 µM.
With `CCCNC[C@@H]1C(=O)O[C@H]2[C@H]1CCC(C)=C1C[C@H]3O[C@@]3(C)[C@@H]12`, the inhibition of growth at 50 µM came out at 23% in the experiment on THP-1 [1], 17% in the experiment on PC-3 [2], 39% in the experiment with A549 [3] and 2% in the experiment on HCT-116 [4].
With `CC1=C2C[C@H]3O[C@@]3(C)[C@@H]2[C@H]2OC(=O)[C@@H](Cn3ncc4cc([N+](=O)[O-])ccc43)[C@@H]2CC1`, the “Ratio IC50” value in the experiment with A549 [10] stood at 3. In addition, the half-maximal inhibitory concentration (IC50) with PC-3 [5] was found to be 34 µM; in the experiment with A549 [6] it was 2.6 µM; in the experiment on HCT-116 [7], 40 µM; in the experiment on THP-1 [8], 31 µM. Also, the inhibition of growth at 50 µM in the experiment with THP-1 [1] is 72%; in the experiment with PC-3 [2], 52%; with A549 [3] it was 99%; in the experiment on HCT-116 [4], 57%.
On to `CCCCNC[C@@H]1C(=O)O[C@H]2[C@H]1CCC(C)=C1C[C@H]3O[C@@]3(C)[C@@H]12`, for which the inhibition of growth at 50 µM worked out at 28% in the experiment with THP-1 [1], 14% in the experiment with PC-3 [2], 0% in the experiment on A549 [3] and 4% in the experiment with HCT-116 [4].
For `CCN(CC)C[C@@H]1C(=O)O[C@H]2[C@H]1CCC(C)=C1C[C@H]3O[C@@]3(C)[C@@H]12`, the IC50 with PC-3 [5] turned out to be 32 µM; with A549 [6], 22 µM; with HCT-116 [7] it was 3.7 µM; with THP-1 [8] it was 3.5 µM. For the same compound, the inhibition of growth at 50 µM is 98% in the experiment with THP-1 [1], 56% in the experiment on PC-3 [2], 73% with A549 [3] and 95% with HCT-116 [4].
For `CC1=C2C[C@H]3O[C@@]3(C)[C@@H]2[C@H]2OC(=O)[C@@H](CN3CCOCC3)[C@@H]2CC1`, the inhibition of growth at 50 µM in the experiment with THP-1 [1] stood at 97%; in the experiment with PC-3 [2], 59%; in the experiment on A549 [3], 42%; in the experiment with HCT-116 [4] it was 58%. Further, the half-inhibitory concentration (IC50) in the experiment with THP-1 [8] worked out at 2.8 µM.
Taken in the same sequence, the figures for `CCNC[C@@H]1C(=O)O[C@H]2[C@H]1CCC(C)=C1C[C@H]3O[C@@]3(C)[C@@H]12` were 68%, 43%, 20%, 36% and 29 µM.
